Hsp70 act = transcriptional activators of Hsp70; 200,000 compounds, 0.04% hits; activation, % at 10 µM; HeLa Hsp70 promoter luciferase reporter, luminescence; scaled: vehicle 0, proteasome-inhibitor control 100%;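 active means activation above the mean across all tested compounds plus 3 SD, cutoff set per campaign, cut at about 5.5% in these data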;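 further: 100% = MG132 at 30 µM as the positive control and 0% = DMSO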
HSP90 refold inh = blocks HSP90-mediated luciferase refolding in reticulocyte lysate. 290,000 compounds, 0.91% hits. AID 1789. Rabbit reticulocyte lysate, luciferase refolding luminescence, 3 h. inhibition, % at 5.6 µM;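 active means inhibition above the screen-wide mean plus 3 SD, computed separately per campaign, cut at about 16% in these data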;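 further: 0% = DMSO wells and 100% = 60 µM geldanamycin wells; inhibitors lower the luminescence because luciferase stays unfolded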
Tb hexokinase = blocks Trypanosoma brucei hexokinase 1 activity. recombinant TbHK1, G6PDH-coupled NADH A340. inhibition, % at 10 µM. 220,000 compounds, 0.11% hits;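 active means inhibition of 50% or more in the single-dose primary screen; inactive means inhibition below 50%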
HSF1 inh = HSF1 inhibition; NIH3T3-HGL HSE-luciferase, MG132-induced, luminescence 8 h; hits give low values; activity change, negative = inhibition, % at 7.5 µM (by protocol); 300,000 compounds, 0.77% hits; AID 2098;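 active means more than half of replicate wells show activity change below -50%, luminescence cut by over half; inconclusive means some wells, but at most half, below -50%; inactive means no replicate well below -50%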;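 further: luciferase reports HSF-1 transcriptional activity via heat shock element; 0% = median of DMSO wells and -100% = zero luminescence signal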
HKDC1 inh = blocks human hexokinase HKDC1 activity; Q2TB90; recombinant HKDC1, G6PDH/diaphorase resazurin coupled fluorescence; inhibition, % at 20 µM; 340,000 compounds, 0.16% hits; AID 493160;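 active means inhibition above about 35% when tested at 20 µM, limit read from the data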;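 further: plate controls were DMSO wells with enzyme for no effect and DMSO wells lacking enzyme for full effect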
Target sequence (Q2TB90 whole entry, looked up): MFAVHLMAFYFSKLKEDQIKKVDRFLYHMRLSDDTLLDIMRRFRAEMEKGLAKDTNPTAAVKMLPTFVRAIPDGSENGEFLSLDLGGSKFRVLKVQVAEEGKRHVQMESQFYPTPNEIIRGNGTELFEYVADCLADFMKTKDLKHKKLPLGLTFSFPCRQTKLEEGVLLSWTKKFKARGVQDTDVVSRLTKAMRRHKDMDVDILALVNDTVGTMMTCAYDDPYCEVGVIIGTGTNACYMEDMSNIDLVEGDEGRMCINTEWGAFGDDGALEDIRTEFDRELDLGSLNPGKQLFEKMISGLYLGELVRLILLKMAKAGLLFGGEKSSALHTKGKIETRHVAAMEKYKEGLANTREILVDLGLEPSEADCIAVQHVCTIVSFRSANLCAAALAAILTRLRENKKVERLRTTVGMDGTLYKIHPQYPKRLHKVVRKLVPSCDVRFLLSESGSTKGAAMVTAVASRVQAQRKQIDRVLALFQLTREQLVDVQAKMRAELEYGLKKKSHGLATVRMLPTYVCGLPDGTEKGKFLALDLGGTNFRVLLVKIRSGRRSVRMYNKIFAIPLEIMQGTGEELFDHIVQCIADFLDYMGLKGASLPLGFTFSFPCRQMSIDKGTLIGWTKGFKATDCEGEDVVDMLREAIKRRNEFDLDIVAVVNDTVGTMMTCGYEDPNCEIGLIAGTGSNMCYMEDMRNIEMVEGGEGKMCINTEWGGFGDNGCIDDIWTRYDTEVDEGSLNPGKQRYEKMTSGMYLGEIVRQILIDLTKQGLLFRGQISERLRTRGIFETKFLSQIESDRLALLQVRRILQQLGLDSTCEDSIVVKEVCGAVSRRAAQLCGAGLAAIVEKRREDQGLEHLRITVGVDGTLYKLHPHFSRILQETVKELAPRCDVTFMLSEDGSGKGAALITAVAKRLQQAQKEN
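Assay system: recombinant HKDC1 hexokinase; detection: coupled resazurin fluorescence, excitation 525 nm, emission 613 nm; benchmarks: DMSO-plus-enzyme-mix negative control, buffer-substituted positive control; compound dosing: single 20 µM dose; schedule: 90 min at room temperature in dark; also added: glucose plus 1 mM ATP as hexokinase substrates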
HSF1 activator = increases HSF-1 driven luciferase reporter signal; NIH3T3-HGL HSF-1 luciferase reporter, MG132, 8 h; 100% = twice DMSO control signal; activation, % at 9 µM; 300,000 compounds, 1.7% hits; AID 504408;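 active means mean replicate activation of at least 50% with a set share of replicates each reaching 50%; inconclusive means only one of those two conditions met; inactive means mean below 50% and too few replicates reaching it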;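 further: 0% = median of the neutral control wells and 100% = twice that signal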
Active calls of the source: *; ? = inconclusive; / = no result given. This is a sample that favours compounds with a hit; in the whole collection about 3.1% have one here.

SMILES	Hsp70 act	HSP90 refold inh	Tb hexokinase	HSF1 inh	HKDC1 inh	HSF1 activator
COc1ccc(/C=N/NC(=O)c2cccc([N+](=O)[O-])c2)cc1O	-0.1	-3.2	-40.5	-1.7	5.0	4.4
COC(CNC(=O)C1CCCN(S(=O)(=O)c2c(C)noc2/C=C/c2cccs2)C1)OC (centres undefined)	-0.1	16.9*	-24.8	28.3	-3.5	?
Cc1cccc(NC(=O)CNC(=O)CN2CCN(C)CC2)c1C	/	/	/	/	-4.0	/
Cc1ccc2nc(NC(=O)Cc3cccs3)sc2c1	-0.2	7.0	-5.8	25.5	1.5	45.4
COc1ccccc1-c1nnc(-c2ccc(N3CCOCC3)cc2)o1	0.0	3.2	-41.1	16.5	-1.6	59.3*
CCC(C)N(C(=O)CSc1nnc(NC(C)C)s1)C1CCS(=O)(=O)C1 (centres undefined)	/	/	/	-4.9	-9.2	-12.8
CCc1cccc(C)c1NC(=O)c1cc(=O)[nH]c2ccc(S(=O)(=O)N3CCOCC3)cc12	/	/	/	/	-10.3	/
Cc1ccc(-c2nnn(CC(=O)N3CCCc4ccccc43)n2)cc1	-0.1	-2.3	3.5	11.2	-0.5	57.3*
Cc1ccc(C(=O)NCC(C)NC(=O)c2ccc(C)c([N+](=O)[O-])c2)cc1[N+](=O)[O-] (centres undefined)	/	/	/	51.0	-1.3	87.7*
Cc1cc(O)c(NC(=O)c2cc([N+](=O)[O-])ccc2Cl)cc1C	0.2	-1.4	0.0	98.7	-9.4	99.6*
COc1ccc(N2CCN(C(=O)Cc3ccc(Cl)cc3)CC2)cc1	/	3.7	/	15.7	3.3	20.1
O=C(c1ccncc1)N(Cc1cc2ccccc2[nH]c1=O)C1CCCCC1	-0.3	-2.5	-12.7	-2.3	-15.6	-3.4
CCC1=[N+](CC(=O)c2ccc(C)cc2)CCn2cccc21	-0.1	-1.3	-24.3	32.1	3.1	50.9*
Cc1ccc(OCC(=O)OCC(=O)c2cccc([N+](=O)[O-])c2)cc1C	/	5.3	/	-7.0	-2.6	-9.8
CCOc1cc(Cl)c(CNCCCN2CCOCC2)cc1OC	/	3.0	/	-2.2	-4.0	2.6
OCCN(Cc1ccccc1)Cc1cccc(Cl)c1Cl	-0.3	3.4	-3.5	-80.0*	-11.3	-81.6
C=C(CCO)C1=CCN(S(=O)C(C)(C)C)[C@@H]1CCO (some centres undefined)	/	/	/	/	-3.7	/
Cc1ccccc1C(=O)NC(=S)Nc1ccccc1N1CCCC1	-0.4	1.9	3.2	5.8	-2.8	18.9
COc1ccc(-c2c(C)nn3c(-c4ccccc4)cc(C)nc23)cc1	-0.2	2.2	7.8	1.5	-0.1	-0.7
CC(C)CN(C(=O)C1CCCO1)c1c(N)n(CC(C)C)c(=O)[nH]c1=O (centres undefined)	/	/	/	/	-1.1	/
O=C(NN=Cc1cc(Cl)ccc1[N+](=O)[O-])c1ccco1	/	/	/	/	0.1	/
CC(C)C[C@@H](CN1CCCC1CN1C(=S)NC[C@@H]1Cc1ccc(O)cc1)N1C[C@H](Cc2ccc(O)cc2)N(CCc2ccccc2)C1=S (some centres undefined)	/	/	/	/	-3.5	/
CN(CC(=O)Nc1cccc(F)c1)CC(=O)Nc1cccc(S(N)(=O)=O)c1	/	0.9	-5.6	-72.3*	-7.0	-79.7
CCOc1ccccc1NC1=C(OC)C(=O)C(Nc2ccccc2OCC)=C(OC)C1=O	/	/	/	/	4.3	/
CC(C)[C@H](Nc1nc(-c2ccccc2)nc2c1oc1ccccc12)C(=O)O	-0.4	-2.0	6.7	-54.9*	-0.8	-65.1
SMILES	Hsp70 act	HSP90 refold inh	Tb hexokinase	HSF1 inh	HKDC1 inh	HSF1 activator
CCCn1nc([N+](=O)[O-])c(C(C#N)c2nc3ccccc3s2)c(Cl)c1=O (centres undefined)	0.2	-0.2	-17.5	46.2	14.4	60.2*
COc1ccccc1N1CCN(/N=C\c2ccccc2)CC1	/	2.3	/	-3.2	5.8	23.7
Brc1ccc2nc(N3CCN(c4ccccc4)CC3)sc2c1	-0.5	-2.4	-7.1	41.1	-6.8	73.1*
CCOC(=O)c1c(NC(=O)c2ccccc2)sc2c(O)c(CN(CC)CC)ccc12	0.2	-1.4	-32.6	-73.4*	1.0	-75.1
COC(=O)CCC(=O)COc1ccc(OC)cc1C#N	0.2	2.5	-4.1	39.2	-6.7	52.5*
Cn1c(=O)n(CCOc2ccc([N+](=O)[O-])cc2)c2ccccc21	/	1.7	-17.3	18.0	-1.6	16.7
O=C(NCCCCl)C1CC(=O)N(CCc2ccc(F)cc2)C1 (centres undefined)	/	-0.6	/	-5.9	-6.9	3.0
COc1ccc(N2CCN(C(=O)CCNS(=O)(=O)c3ccc4c(c3)CCC(=O)N4)CC2)cc1	-0.5	0.1	0.0	/	12.2	/
Cc1ccc(C(=O)NCC(=O)NCC(=O)OCC(=O)c2ccc(F)cc2)cc1	-0.1	-0.1	2.4	-61.8*	-10.7	-70.3
[O-]/[N+](=C\C=C\c1ccccc1)c1ccccc1	/	1.9	-8.8	24.3	2.3	62.3*
Cc1ccc(NC(=O)c2sc(N)nc2-c2ccc([N+](=O)[O-])cc2)c(C)c1	/	2.9	7.4	40.8	-5.4	63.5*
CC1CN(C(=O)c2ccc(COc3ccc(C(C)C)cc3)o2)CC(C)O1 (centres undefined)	0.3	15.9	2.0	31.2	3.3	59.6*
Cc1cccc(C)c1N=C1NN=C(c2ccccc2F)CS1	-0.3	-0.3	-5.5	-10.3	-13.9	12.2
CCn1c(CN2CCOCC2)nnc1SCC(=O)Nc1ccc(C(C)=O)cc1	/	1.7	/	-1.2	-6.2	-4.3
Cc1cc(SCC(=O)Nc2ncc(Cl)cc2Cl)nc2ccccc12	0.3	6.4	-7.0	31.5	-0.8	54.4*
Cc1nn(-c2ccccc2)c(C)c1/C=N/Nc1nc2ccccc2[nH]1	-0.4	6.8	-21.7	337.4	-12.0	422.6*
N#CC1=C(N)C(C#N)(C#N)C(c2cccnc2)C2CC(c3ccccc3)CC=C12 (centres undefined)	-0.3	0.3	-19.8	-55.4*	3.9	-66.2
Cc1ccnc2nc(C(=O)OC(C)C(=O)NCc3ccccc3)nn12 (centres undefined)	/	/	/	/	-1.5	/
O=C(COc1ccc(/C=N/NC(=O)c2ccccc2Br)cc1)Nc1ccccc1	/	-2.7	/	-4.9	-3.6	-14.0
CCOC(=O)c1cn2c(C)cccc2n1	-0.1	-1.3	4.9	3.5	-8.9	18.5
CC(NC(=O)c1ccccc1Br)c1ccc2c(c1)CCCC2 (centres undefined)	-0.3	3.1	-0.7	20.8	-0.7	59.4*
COc1cccc(-n2nc(-c3ccnn3-c3cccc(Cl)c3)c(=O)n(C)c2=O)c1	/	2.8	-10.8	-53.7*	-11.9	-63.6
CC(=O)OC1CCC2C3CCC4OC(=O)CCC4C3CCC12C (centres undefined)	/	/	/	/	-0.7	/
O=c1c2ccccc2[nH]c(=S)n1CCC1=CCCCC1	-0.3	-0.2	-0.2	36.1	-6.0	72.7*
CC1=C(C(=O)OCc2ccc3c(c2)OCO3)C(c2ccc(F)cc2)NC(=O)N1 (centres undefined)	0.5	1.0	-2.2	-53.8*	3.1	-63.2
